Results of several laboratories.
Lines come from different studies, so protocols differ.
Effect on: cell growth or viability

The viability of `CCNc1nc(Nc2ccc(F)c(Cl)c2)c2ccccc2n1` is reported as 52.9% (Vero; MTT; 125 µg/mL).
`COc1ccc2c(Cc3ccccc3F)c3[n+](cc2c1OC)CCc1cc2c(cc1-3)OCO2` has an IC50 of 19.9 µM (L929; CCK-8; 24 h).
With `COc1ccc(S(=O)(=O)ON=C2C=C(C)C(=O)C(C)=C2)cc1` the CC50 was 2.85 µM (MDA-MB-436).
With `COC(=O)c1[nH]cc(-c2c[nH]c3ccc(Cl)cc23)c1-c1c[nH]c2ccc(Cl)cc12` the CC50 was greater than 10 µM (RAW264.7; resazurin; 72 h).
For `Cn1cnc2c1c(=O)n(CC(=O)Nc1c(Cl)cccc1Cl)c(=O)n2C`, the viability was 99.8% (Vero; MTT; 62.5 µg/mL).
The CC50 of `O=C1CCN(C(=O)Nc2ccc(F)c(Cl)c2)CN1Cc1ccc(F)cc1F` is reported as greater than 50 µM (AML12HBV10; MTT; 48 h).
`O=S(=O)(NNc1nnc(Cl)c2ccccc12)c1ccc(F)cc1` gave a viability of 24.9% (Vero; MTT; 250 µg/mL).
With `CC(C)=CCc1c(O)c(CC=C(C)C)c2occ(-c3ccc(O)cc3)c(=O)c2c1O` the viability was 91.4% (RAW264.7; MTT; 100 µg/mL, 24 h).
`NC(=O)c1ncn([C@@H]2O[C@H](CO)[C@@H](O)[C@H]2O)n1` gave a CC50 of greater than 100 µM (BHK-21; WST-1; 72 h).
`C=C1CC[C@H]2C(C)=CC[C@H]3C(=C)C(=O)O[C@@H]3[C@@H]12` gave a CC50 of 7.3 µM (CHO-K1; MTT; 72 h).
